Converted amounts (≈) assume the structure as drawn.
Legend:
Rattus norvegicus [1] = test: Hypolipidemic activity was determined in male rats, cholesterol was determined in high-density lipoproteins at 100 mg/kg; format: functional, organism-based; design: dose 100 mg/kg
Method in brief: (§1)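 Groups of eight male Wistar rats (200–230 g) dosed orally in PEG 400, either daily for 7 days (killed 24 h after the last dose) or for 4 days with a second dose on day 4 (killed 16 h later). Fasted 16 h. Paired sera pooled, lipoproteins separated by ultracentrifugation (1.006 and 1.040 g/cm³), HDL taken as the infranatant. Cholesterol measured enzymatically; % vs vehicle, mean ± SEM of four pools.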

Rattus norvegicus [2] = test: Hypolipidemic activity was determined in male rats, cholesterol was determined in high-density lipoproteins at 30 mg/kg; format: functional, organism-based; design: dose 30 mg/kg; method in brief: as §1
Rattus norvegicus [3] = test: Hypolipidemic activity was determined in male rats, cholesterol was determined in low-density lipoproteins at 100 mg/kg; format: functional, organism-based; design: dose 100 mg/kg; method in brief: as §1
Rattus norvegicus [4] = species: Rattus norvegicus; conditions: 30 mg/kg
Rattus norvegicus [5] = test: Hypolipidemic activity was determined in male rats, and serum cholesterol level was determined at 100 mg/kg
Rattus norvegicus [6] = test: Hypolipidemic activity was determined in male rats, and low-density lipoprotein level was determined at 30 mg/kg
Rattus norvegicus [7] = test: Compound was tested for hypolipidemic activity in male rats, cholesterol level was determined in serum at 30 mg/kg; format: functional, organism-based; design: dose 30 mg/kg
Method in brief: (§2)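 Male Wistar rats (200–230 g), eight per group, were dosed orally in PEG 400 at 8 a.m. for 4 days, plus a second dose at 4 p.m. on day 4. Rats were fasted 16 h and killed 16 h after the last dose. Sera from pairs of rats were pooled. LDL (up to 1.040 g/cm³) was separated by ultracentrifugation and the HDL infranatant taken. Cholesterol was measured enzymatically. Results are % versus vehicle control, mean ± SEM of four pools, Student's t test.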

Rattus norvegicus [8] = test: Tested for hypolipidemic activity in male rats, cholesterol was determined in serum at 10 mg/kg; format: functional; method in brief: as §1
Rattus norvegicus [9] = test: Tested for hypolipidemic activity in male rats, cholesterol was determined in serum at 20 mg/kg; format: functional; method in brief: as §1
Rattus norvegicus [10] = test: Hypolipidemic activity was determined in male rats, and high-density lipoprotein level was determined at 10 mg/kg; format: functional; method in brief: as §2
Rattus norvegicus [11] = test: Hypolipidemic activity was determined in male rats, and high-density lipoprotein level was determined at 20 mg/kg; format: functional; method in brief: as §2
Rattus norvegicus [12] = test: Hypolipidemic activity was determined in male rats, and low-density lipoprotein level was determined at 10 mg/kg; format: functional; method in brief: as §2
Rattus norvegicus [13] = test: Hypolipidemic activity was determined in male rats, and low-density lipoprotein level was determined at 20 mg/kg; format: functional; method in brief: as §2
[14] = Inhibitory activity against RNA polymerase was determined; design: species or system Escherichia coli
Method in brief: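 E. coli DNA-dependent RNA polymerase inhibition measured in vitro on ether-extracted, permeabilized E. coli cells.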

Rattus norvegicus [15] = test: Hypolipidemic activity was determined by measuring the % serum HDL in hypercholesterolemic RICO rat at a dose of 10 mg/kg; format: functional, organism-based; design: dose 10 mg/kg
Method in brief: (§3)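 Genetically hypercholesterolemic RICO rats (Tif:RAI,f,SPF) were dosed orally for 7 days. Sera were collected after a 16 h fast and pooled in pairs. LDL (1.006–1.040 g/cm³) and HDL infranatant were separated by ultracentrifugation. Cholesterol and triglycerides were measured enzymatically. Results are % change versus vehicle control, mean ± SEM of four pools.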

Rattus norvegicus [16] = test: Hypolipidemic activity was determined by measuring the % serum HDL in hypercholesterolemic RICO rat at a dose of 3 mg/kg; format: functional, organism-based; design: dose 3 mg/kg; method in brief: as §3
Rattus norvegicus [17] = test: Hypolipidemic activity was determined by measuring the % serum HDL in hypercholesterolemic RICO rat at a dose of 30 mg/kg; format: functional, organism-based; design: dose 30 mg/kg; method in brief: as §3
Rattus norvegicus [18] = test: Hypolipidemic activity was determined by measuring the % serum HDL in normal rat at a dose of 1 mg/kg; format: functional, organism-based; design: dose 1 mg/kg
Method in brief: (§4)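 Normal male Wistar rats (200–230 g), eight per group, were dosed orally in PEG 400 once daily for 7 days. They were fasted 16 h and killed 24 h after the last dose. Serum from pairs was pooled and LDL/HDL fractions were ultracentrifuged. Cholesterol and triglycerides were measured enzymatically. Results are % versus vehicle control, mean ± SEM of four pools, Student's t test.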

Rattus norvegicus [19] = test: Hypolipidemic activity was determined by measuring the % serum HDL in normal rat at a dose of 3 mg/kg; format: functional, organism-based; design: dose 3 mg/kg; method in brief: as §4
Rattus norvegicus [20] = test: Hypolipidemic activity was determined by measuring the % serum HDL in normal rat at a dose of 30 mg/kg; format: functional, organism-based; design: dose 30 mg/kg; method in brief: as §4
Rattus norvegicus [21] = test: Hypolipidemic activity was determined by measuring the % serum cholesterol in hypercholesterolemic RICO rat at a dose of 10 mg/kg; format: functional, organism-based; design: dose 10 mg/kg; method in brief: as §3
Rattus norvegicus [22] = test: Hypolipidemic activity was determined by measuring the % serum cholesterol in hypercholesterolemic RICO rat at a dose of 3 mg/kg; format: functional, organism-based; design: dose 3 mg/kg; method in brief: as §3
Rattus norvegicus [23] = test: Hypolipidemic activity was determined by measuring the % serum cholesterol in hypercholesterolemic RICO rat at a dose of 30 mg/kg; format: functional, organism-based; design: dose 30 mg/kg; method in brief: as §3
Rattus norvegicus [24] = test: Hypolipidemic activity was determined by measuring the % serum cholesterol in normal rat at a dose of 1 mg/kg; format: functional, organism-based; design: dose 1 mg/kg; method in brief: as §4
Rattus norvegicus [25] = test: Hypolipidemic activity was determined by measuring the % serum cholesterol in normal rat at a dose of 10 mg/kg; format: functional, organism-based; design: dose 10 mg/kg; method in brief: as §4
Rattus norvegicus [26] = test: Hypolipidemic activity was determined by measuring the % serum cholesterol in normal rat at a dose of 3 mg/kg; format: functional, organism-based; design: dose 3 mg/kg; method in brief: as §4
Rattus norvegicus [27] = test: Hypolipidemic activity was determined by measuring the % serum cholesterol in normal rat at a dose of 30 mg/kg; format: functional, organism-based; design: dose 30 mg/kg; method in brief: as §4
Rattus norvegicus [28] = test: Hypolipidemic activity was determined by measuring the % serum LDL-cholesterol in hypercholesterolemic RICO rat at a dose of 10 mg/kg; format: functional, organism-based; design: dose 10 mg/kg; method in brief: as §3
Rattus norvegicus [29] = test: Hypolipidemic activity was determined by measuring the % serum LDL-cholesterol in hypercholesterolemic RICO rat at a dose of 3 mg/kg; format: functional, organism-based; design: dose 3 mg/kg; method in brief: as §3
Rattus norvegicus [30] = test: Hypolipidemic activity was determined by measuring the % serum LDL-cholesterol in hypercholesterolemic RICO rat at a dose of 30 mg/kg; format: functional, organism-based; design: dose 30 mg/kg; method in brief: as §3
Rattus norvegicus [31] = test: Hypolipidemic activity was determined by measuring the % serum LDL in normal rat at a dose of 1 mg/kg; format: functional, organism-based; design: dose 1 mg/kg; method in brief: as §4
Rattus norvegicus [32] = test: Hypolipidemic activity was determined by measuring the % serum LDL in normal rat at a dose of 10 mg/kg; format: functional, organism-based; design: dose 10 mg/kg; method in brief: as §4
Rattus norvegicus [33] = test: Hypolipidemic activity was determined by measuring the % serum LDL in normal rat at a dose of 3 mg/kg; format: functional, organism-based; design: dose 3 mg/kg; method in brief: as §4
Rattus norvegicus [34] = test: Hypolipidemic activity was determined by measuring the % serum LDL in normal rat at a dose of 30 mg/kg; format: functional, organism-based; design: dose 30 mg/kg; method in brief: as §4
Rattus norvegicus [35] = test: Hypolipidemic activity was determined by measuring the % serum triglycerides in normal rat at a dose of 3 mg/kg; format: functional, organism-based; design: dose 3 mg/kg; method in brief: as §4
Rattus norvegicus [36] = test: Hypolipidemic activity was determined by measuring the % serum triglycerides in normal rat at a dose of 30 mg/kg; format: functional, organism-based; design: dose 30 mg/kg; method in brief: as §4
Rattus norvegicus [37] = test: Hypolipidemic activity was determined by measuring the % serum triglycerides in hypercholesterolemic RICO rat at a dose of 10 mg/kg; format: functional, organism-based; design: dose 10 mg/kg; method in brief: as §3
Rattus norvegicus [38] = test: Hypolipidemic activity was determined by measuring the % serum triglycerides in hypercholesterolemic RICO rat at a dose of 3 mg/kg; format: functional, organism-based; design: dose 3 mg/kg; method in brief: as §3
Rattus norvegicus [39] = test: Hypolipidemic activity was determined by measuring the % serum triglycerides in hypercholesterolemic RICO rat at a dose of 30 mg/kg; format: functional, organism-based; design: dose 30 mg/kg; method in brief: as §3
Rattus norvegicus [40] = test: Hypolipidemic activity was determined by measuring the % serum triglycerides in normal rat at a dose of 1 mg/kg; format: functional, organism-based; design: dose 1 mg/kg; method in brief: as §4
Rattus norvegicus [41] = test: Hypolipidemic activity was determined by measuring the % serum triglycerides in normal rat at a dose of 10 mg/kg; format: functional, organism-based; design: dose 10 mg/kg; method in brief: as §4
Staphylococcus aureus = test: Antibacterial activity against Staphylococcus aureus 10B; format: functional
Method in brief: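 Agar dilution on DST agar with 2-fold drug dilutions. Inoculum of 10⁴ viable S. aureus 10B was taken from liquid-nitrogen stock, thawed 30 min and not subcultured. It was applied by multipoint replicator and incubated overnight at 37 °C. MIC is the lowest concentration inhibiting growth relative to control cultures.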

Rattus norvegicus [42] = test: Hypolipidemic activity was determined by measuring the % serum HDL in normal rat at a dose of 10 mg/kg; format: functional, organism-based; design: dose 10 mg/kg; method in brief: as §4

O=C(O)c1cccnc1
Serum HDL-cholesterol (Rattus norvegicus [1]): -13%
Serum HDL-cholesterol (Rattus norvegicus [2]): -1%
Serum LDL-cholesterol (Rattus norvegicus [3]): -52%
Serum cholesterol (Rattus norvegicus [4]): -6%
Serum cholesterol (Rattus norvegicus [5]): -10%
Serum LDL-cholesterol (Rattus norvegicus [6]): -32%

CCOC(=O)C(C)(C)Oc1ccc(Cl)cc1
Serum HDL-cholesterol (Rattus norvegicus [1]): -34%
Serum HDL-cholesterol (Rattus norvegicus [2]): -13%
Serum LDL-cholesterol (Rattus norvegicus [3]): 14%
Serum cholesterol (Rattus norvegicus [7]): -15%
Serum cholesterol (Rattus norvegicus [5]): -30%
Serum LDL-cholesterol (Rattus norvegicus [6]): -8%

COC1/C=C/OC2(C)Oc3c(C)c(O)c4c(O)c(c(N5CCN(Cc6c(C)cc(C)cc6C)CC5)c(O)c4c3C2=O)NC(=O)/C(C)=C\C=C\C(C)C(O)C(C)C(O)C(C)C(OC(C)=O)C1C (stereo not drawn)
Activity (Rattus norvegicus [8]): -35%
Activity (Rattus norvegicus [9]): -63%
Activity (Rattus norvegicus [10]): -38%
Activity (Rattus norvegicus [11]): -58%
Activity (Rattus norvegicus [12]): -43%
Activity (Rattus norvegicus [13]): -79%
IC50 [14]: 0.3 µg/mL (≈ 0.328 µM)
Serum HDL-cholesterol (Rattus norvegicus [15]): -30%
Serum HDL-cholesterol (Rattus norvegicus [16]): -7%
Serum HDL-cholesterol (Rattus norvegicus [17]): -72%
Serum HDL-cholesterol (Rattus norvegicus [18]): -8%
Serum HDL-cholesterol (Rattus norvegicus [19]): -14%
Serum HDL-cholesterol (Rattus norvegicus [20]): -69%
Serum cholesterol (Rattus norvegicus [21]): -30%
Serum cholesterol (Rattus norvegicus [22]): -8%
Serum cholesterol (Rattus norvegicus [23]): -65%
Serum cholesterol (Rattus norvegicus [24]): 0%
Serum cholesterol (Rattus norvegicus [25]): -42%
Serum cholesterol (Rattus norvegicus [26]): -11%
Serum cholesterol (Rattus norvegicus [27]): -72%
Serum LDL-cholesterol (Rattus norvegicus [28]): -42%
Serum LDL-cholesterol (Rattus norvegicus [29]): -29%
Serum LDL-cholesterol (Rattus norvegicus [30]): -68%
Serum LDL-cholesterol (Rattus norvegicus [31]): -11%
Serum LDL-cholesterol (Rattus norvegicus [32]): -53%
Serum LDL-cholesterol (Rattus norvegicus [33]): -28%
Serum LDL-cholesterol (Rattus norvegicus [34]): -64%
Serum triglyceride (Rattus norvegicus [35]): -3%
Serum triglyceride (Rattus norvegicus [36]): -50%
Serum triglyceride (Rattus norvegicus [37]): -17%
Serum triglyceride (Rattus norvegicus [38]): 8%
Serum triglyceride (Rattus norvegicus [39]): -55%
Serum triglyceride (Rattus norvegicus [40]): 11%
Serum triglyceride (Rattus norvegicus [41]): -18%
MIC (Staphylococcus aureus): 0.01 µg/mL (≈ 0.0109 µM)
Serum HDL-cholesterol (Rattus norvegicus [42]): -46%

— ChEMBL document CHEMBL1125042, “Hypolipidemic activity of rifamycin derivatives” (J Med Chem, 1990)
